The text below walks through data of publication PMC3596460 (Nuclear medicine and biology, 2013).

As a reminder, the Km is the concentration of substrate that gives half-maximal velocity. The Ki is a measure of affinity in units of concentration, obtained from inhibition or displacement. As a reminder, the log P is the decadic logarithm of the partition coefficient of the neutral form, usually between octanol and water. What is called Kd is the equilibrium constant for the complex coming apart. A lower Kd goes with tighter binding.

Where two headings read alike, the source gives them in different places.

In series [1] the target is T1, human norepinephrine transporter (hNET) (Homo sapiens, UniProt P23975). The series is described as follows: Saturation transport kinetics assays with intact C6-hNET cells. Type of series: cell-based. The conditions noted are these: for Km / Vmax: intact C6-hNET cells, 5 min, 37 °C, mean ± SD, n = 4 or 5.
Series [2] deals with norepinephrine transporter (NET). The series is described as follows: NET transport kinetics / neuronal uptake in isolated perfused rat hearts. The conditions noted are these: isolated rat heart, ratio of Vmax and Km estimates.
The test system is the same in series [3]. The conditions noted are these: isolated rat heart, cited from earlier work.
In series [4] the target is T1, human norepinephrine transporter (hNET). The series is described as follows: Competitive inhibition of [^3H]mazindol binding to C6-hNET cell membranes. The essentials:
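Rat C6 glioma cells stably expressing human NET were Dounce-homogenized, and membranes were pelleted at 100,000 × g and resuspended in 50 mM Tris, 120 mM NaCl, 5 mM KCl, pH 7.4. Each assay used 70–100 μg protein. Radioligand was [3H]mazindol, with desipramine defining nonspecific binding. Ten inhibitor concentrations were run in quadruplicate and normalized to % specific binding. A one-site competition fit gave IC50, converted to Ki by Cheng-Prusoff using the mean saturation KD.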

The conditions of series [5]: earlier studies, reference not given; cited from earlier work.
In series [6] the target is T1, human norepinephrine transporter (hNET). The series is described as follows: Saturation binding assays with [^3H]mazindol and C6-hNET membranes. The conditions noted are these: C6-hNET cell membranes, n = 4. The essentials: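 The membranes were C6-hNET cell membranes, 100,000 × g pellets in 50 mM Tris/120 mM NaCl/5 mM KCl, pH 7.4, from different batches. Protein was measured by Lowry with BSA standards. Eight [3H]mazindol concentrations (0.25–25 nM) were tested, with specific binding in triplicate at each. A one-site binding nonlinear fit gave KD (nM) and Bmax (fmol/mg protein).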

[7] abbreviates: [^3H]mazindol, homogenized C6-hNET cell membranes, Cheng-Prusoff, mean ± SD, n = 4 or 5.

T1 sequence (P23975 whole entry, the tested form may be a part): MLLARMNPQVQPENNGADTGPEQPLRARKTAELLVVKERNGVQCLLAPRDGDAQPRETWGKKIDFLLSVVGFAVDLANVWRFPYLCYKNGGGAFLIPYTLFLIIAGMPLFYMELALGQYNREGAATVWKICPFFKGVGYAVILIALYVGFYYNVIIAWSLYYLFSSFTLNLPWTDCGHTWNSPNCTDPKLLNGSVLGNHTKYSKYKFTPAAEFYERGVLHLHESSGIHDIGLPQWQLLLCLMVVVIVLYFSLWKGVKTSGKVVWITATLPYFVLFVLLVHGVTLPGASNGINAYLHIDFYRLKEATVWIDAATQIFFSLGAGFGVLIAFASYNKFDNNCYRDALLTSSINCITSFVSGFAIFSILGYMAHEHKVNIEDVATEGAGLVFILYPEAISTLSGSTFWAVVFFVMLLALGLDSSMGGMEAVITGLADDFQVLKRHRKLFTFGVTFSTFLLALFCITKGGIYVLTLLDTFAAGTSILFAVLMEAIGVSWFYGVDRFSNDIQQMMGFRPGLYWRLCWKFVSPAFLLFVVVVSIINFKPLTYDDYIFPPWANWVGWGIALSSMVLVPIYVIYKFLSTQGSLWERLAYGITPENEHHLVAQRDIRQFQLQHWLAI

Take [^3H]dopamine [DA]: in series [1], the Km was found to be 0.24 ± 0.04 µM and the Vmax is 2.91 ± 0.47 pmol/min/mg protein. In series [2] (ref Hellmann et al. [11]), the Vmax/Km ratio is given as 2.10 ml/min/g wet. In addition, in series [3] (ref Hellmann et al. [11]), the Km was 0.69 µM and the Vmax was 1.45 nmol/min/g wet.
In the case of `N=C(N)NCc1cccc(I)c1` [MIBG, [^131I]metaiodobenzylguanidine], in series [3] (ref DeGrado et al. [15]), the Km was 0.052 µM.
As to `N=C(N)NCCc1cc(O)ccc1F` [6F-MHPG, [^11C]6-fluoro-meta-hydroxyphenethylguanidine], the inhibition constant Ki in series [4] (setting [7]) is 17.7 ± 0.5 µM. Moreover, the Km in series [1] is 2.86 ± 0.43 µM.
On the same counts, the results for `N=C(N)NCCc1ccc(O)cc1` [PHPG, [^11C]para-hydroxyphenethylguanidine] are 1.9 ± 0.2 µM and 0.52 ± 0.06 µM.
Regarding `CNC[C@H](O)c1ccc(O)c(O)c1` [EPI, [^11C]-(−)-epinephrine], in series [4], affinity was put at a Ki of 68.4 ± 7.6 µM. For the same compound, the “Km increase relative to NE” value in series [1] (C6-hNET cells, comparator NE) was 11 fold. In series [5], the “log P” value is −1.30.
Take `N=[11C](N)NCCc1cc(O)ccc1F` [6F-MHPG, [^11C]6-fluoro-meta-hydroxyphenethylguanidine]: in series [1] (C6-hNET cells, comparator MHPG), the “Km increase relative to MHPG” value is listed as ~ 5 fold, the “Vmax decrease relative to MHPG” value was ~ 50% and the “Vmax/Km as percentage of the value for MHPG” value is ~ 12%. Further, in series [1], the Vmax worked out at 4.06 ± 0.66 pmol/min/mg protein.
As for `N=[11C](N)NCCc1ccc(O)cc1` [PHPG, [^11C]para-hydroxyphenethylguanidine], in series [1], the Vmax amounted to 3.31 ± 0.40 pmol/min/mg protein.
In series [6], `OC1(c2ccc(Cl)cc2)c2ccccc2C2=NCCN21` (stereo not drawn) [[^3H]mazindol, [4′-^3H]Mazindol] gave a Bmax of 457 ± 31 fmol/mg protein and a Kd of 0.0012 µM.
Turning to `N=C(N)NCCc1ccc(F)c(O)c1` [4F-MHPG, [^11C]4-fluoro-meta-hydroxyphenethylguanidine], in series [4] (setting [7]), the Ki was 5.6 ± 0.5 µM. The “Km increase relative to MHPG” value in series [1] (C6-hNET cells, comparator MHPG) worked out at 5 fold. Moreover, in series [1], the Michaelis-Menten constant (Km) turned out to be 2.57 ± 0.35 µM and the Vmax amounted to 7.46 ± 0.64 pmol/min/mg protein.
Take `NC[C@H](O)c1ccc(O)c(O)c1` [NE, [^3H]-(−)-norepinephrine]: in series [3] (ref Iversen [14]), the Km was 0.27 µM and the Vmax is 1.18 ± 0.12 nmol/min/g wet.
Take `NC(N)=NCc1cccc(Br)c1` [MBBG, [^76Br]-meta-bromobenzylguanidine]: the Km in series [3] (ref Raffel et al. [16]) is 0.11 ± 0.03 µM.
In the case of `N=C(N)NCc1cccc([131I])c1` [MIBG, [^131I]metaiodobenzylguanidine], in series [2] (ref DeGrado et al. [15]), the Vmax/Km ratio is 4.4 ml/min/g wet. For the same compound, in series [3] (ref DeGrado et al. [15]), the Vmax was 0.23 nmol/min/g wet.
As for `NC(N)=NCc1cccc([76Br])c1` [MBBG, [^76Br]-meta-bromobenzylguanidine], in series [2] (ref Raffel et al. [16]), the Vmax/Km ratio is reported as 3.0 ± 1.2 ml/min/g wet. The Vmax in series [3] (ref Raffel et al. [16]) is given as 0.33 ± 0.10 nmol/min/g wet.
Regarding `N=[11C](N)NCC(O)c1cccc(O)c1` (single isomer, unassigned; (-)) [GMO, (−)-N-[^11C]guanyl-meta-octopamine], in series [1] (C6-hNET cells, comparator MHPG), the “Km increase relative to MHPG” value is given as 6 fold, the “Vmax decrease relative to MHPG” value stood at 30% and the “Vmax/Km ratio slower than for MHPG” value is reported as ~ 9 times slower. Further, the Vmax in series [1] is reported as 5.57 ± 0.30 pmol/min/mg protein.
In series [4] (setting [7]), [^11C]-(−)-meta- hydroxyephedrine gave a Ki of 43.2 ± 1.8 µM. In series [1], the Km was determined as 0.48 ± 0.08 µM and the Vmax came out at 5.43 ± 0.71 pmol/min/mg protein. For the same compound, the “log P” value in series [5] is on record as 0.3.
Take `N=C(N)NCCc1cccc(O)c1` [MHPG, [^11C]meta-hydroxyphenethylguanidine]: in series [4] (setting [7]), the affinity corresponds to a Ki of 4.9 ± 0.5 µM. Moreover, the Michaelis constant (Km) in series [1] was found to be 0.73 ± 0.2 µM.
For `N=C(N)NCC(O)c1cccc(O)c1` (single isomer, unassigned; (-)) [GMO, (−)-N-[^11C]guanyl-meta-octopamine] the same measures were 20.3 ± 2.5 µM and 4.43 ± 0.31 µM.
On to `N=[11C](N)NCCc1cccc(O)c1` [MHPG, [^11C]meta-hydroxyphenethylguanidine], for which the “Vmax relative to PHPG” value in series [1] (C6-hNET cells, comparator PHPG) worked out at 2.4 times higher. In addition, the Vmax in series [1] was determined as 7.83 ± 1.73 pmol/min/mg protein.
